Reference: ChEMBL document CHEMBL1287662, “Potent neuroprotective role of novel melatonin derivatives for management of central neuropathy induced by acrylamide in rats” (2010)
Calls of active or inactive are those of the source. The calls are words filed in the database; no cut-off is given here.

Legend:
Rattus norvegicus [1] = experiment: Neuroprotective activity in Sprague-Dawley rat assessed as protection against acrylamide-induced decrease of glutathione level at 50 mg/kg, ip administered 10 mins before acrylamide challenge for 3 days per week […] by spectrofluorometrically (reference value: -27%); assay type: functional; design: scale not given: the % may be the effect or the level left; details: route intraperitoneal
Rattus norvegicus [2] = experiment: Neuroprotective activity in Sprague-Dawley rat assessed as protection against acrylamide-induced increase of malondialdehyde level at 50 mg/kg, ip administered 10 mins before acrylamide challenge for 3 days per week […] by spectrofluorometrically (reference value: 31%); assay type: functional; details: route intraperitoneal
Rattus norvegicus [3] = experiment: Neuroprotective activity in Sprague-Dawley rat assessed as protection against acrylamide-induced decrease of creatine kinase level at 50 mg/kg, ip administered 10 mins before acrylamide challenge for 3 days per week for 3 weeks by spectrofluorometrically (reference value: -73%); design: scale not given: the % may be the effect or the level left; details: route intraperitoneal
Rattus norvegicus [4] = experiment: Neuroprotective activity in Sprague-Dawley rat assessed as protection against acrylamide-induced decrease in adrenaline level at 50 mg/kg, ip administered 10 mins before acrylamide challenge for 3 days per week […] by ELISA (reference value: -40%); assay type: functional; design: scale not given: the % may be the effect or the level left; details: route intraperitoneal
Rattus norvegicus [5] = experiment: Neuroprotective activity in Sprague-Dawley rat assessed as protection against acrylamide-induced decrease of glutathione peroxidase level at 50 mg/kg, ip administered 10 mins before acrylamide challenge for 3 days per week for 3 weeks by spectrofluorometrically (reference value: -43%); design: scale not given: the % may be the effect or the level left; details: route intraperitoneal
Rattus norvegicus [6] = experiment: Neuroprotective activity in Sprague-Dawley rat assessed as protection against acrylamide-induced decrease in dopamine level at 50 mg/kg, ip administered 10 mins before acrylamide challenge for 3 days per week […] by spectrofluorometrically (reference value: -16%); assay type: functional; design: scale not given: the % may be the effect or the level left; details: route intraperitoneal
Rattus norvegicus [7] = experiment: Neuroprotective activity in Sprague-Dawley rat assessed as protection against acrylamide-induced decrease of superoxide dismutase level at 50 mg/kg, ip administered 10 mins before acrylamide challenge for 3 days per week for 3 weeks by spectrofluorometrically (reference value: -32%); design: scale not given: the % may be the effect or the level left; details: route intraperitoneal
Rattus norvegicus [8] = experiment: Neuroprotective activity in Sprague-Dawley rat assessed as protection against acrylamide-induced increase of LDH level at 50 mg/kg, ip administered 10 mins before acrylamide challenge for 3 days per week for 3 weeks by spectrofluorometrically (reference value: 67%); details: route intraperitoneal
Rattus norvegicus [9] = experiment: Neuroprotective activity in Sprague-Dawley rat assessed as protection against acrylamide-induced decrease in noradrenaline level at 50 mg/kg, ip administered 10 mins before acrylamide challenge for 3 days per week […] by ELISA (reference value: -21%); assay type: functional; design: scale not given: the % may be the effect or the level left; details: route intraperitoneal
Rattus norvegicus [10] = experiment: Neuroprotective activity in Sprague-Dawley rat assessed as protection against acrylamide-induced neuronal damage at 50 mg/kg, ip administered 10 mins before acrylamide challenge for 3 days per week for 2 weeks by histopathology analysis; assay type: functional, organism-based; design: dose 50 mg/kg; details: in the assay text read “for 3 weeks” for “for 2 weeks”
Outline: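 Rats (n = 10 per group) given agent at 50 mg/kg i.p. in 2% Tween 10 min before ACR at 50 mg/kg i.p., 3 days/week for 3 weeks. Brain tissue examined by light photomicrography for neuronal morphology (dark neurons, chromatin clumping, vacuoles), compared with control and ACR-only rats.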

SMILES	Activity (Rattus norvegicus [1]) [%]	Activity (Rattus norvegicus [2]) [%]	Activity (Rattus norvegicus [3]) [%]	Activity (Rattus norvegicus [4]) [%]	Activity (Rattus norvegicus [5]) [%]	Activity (Rattus norvegicus [6]) [%]	Activity (Rattus norvegicus [7]) [%]	Activity (Rattus norvegicus [8]) [%]	Activity (Rattus norvegicus [9]) [%]	Activity (Rattus norvegicus [10])
COc1ccc2c(c1)c(CCNC(C)=O)c1sc(C3=C(c4ccccc4)CC(=N)C(C#N)=C3N)nn12	27	-20	18	63	8	11	71	-47	28	–
COc1ccc2[nH]cc(CCNC(C)=O)c2c1 [MELATONIN]	82	-22	59	67	38	33	135	-65	32	Active
COc1ccc2c(c1)c(CCNC(C)=O)cn2-c1c[nH]nc1-c1ccccc1	9	-17	6	60	3	3	41	-40	11	–
COc1ccc2c(c1)c(CCNC(C)=O)cn2CN1CCOCC1	27	-21	30	65	11	19	77	-55	28	–
COc1ccc2c(c1)c(CCNC(C)=O)c1sc(-c3c(C(C)=O)nn(-c4ccccc4)c3N)nn12	27	-19	6	60	5	10	65	-45	14	–
